What was measured:
[1] = Selectivity index, ratio of CC50 for human RD cells to EC50 for antiviral activity against Enterovirus A71 infected in human RD cells; format: toxicity, cell-based; conditions: read-out: Ratio CC50/EC50
[2] = test system: Human immunodeficiency virus 1; test: Anti-HIV activity against HIV-1 NL4.3 infected in PHA-stimulated human PBMC expressing CXCR-4 assessed as inhibition of virus-indued cytopathogenic effect measured after 10 days by ELISA; format: functional, organism-based; conditions: Human immunodeficiency virus 1, NL4.3, PBMC, 240 h
[3] = test system: Human immunodeficiency virus 1; test: Anti-HIV activity against HIV-1 Ba-L infected in PHA-stimulated PBMC expressing CCR5 assessed as inhibition of virus-indued cytopathogenic effect measured after 10 days by ELISA; format: functional, organism-based; conditions: Human immunodeficiency virus 1, Ba-L, 240 h
[4] = Inhibition of mouse mAb clone 9305 binding to HIV1 gp120 expressed in human MT4 cells by flow cytometry analysis; format: cell-based, Human immunodeficiency virus 1
rhinovirus A2 = test: Antiviral activity against Human rhinovirus 2 infected in HeLa cells assessed as reduction in virus induced cytopathic effect; format: functional, organism-based; conditions: Rhinovirus A
[5] = test system: Human immunodeficiency virus 1; test: Inhibition of HIV-1 gp120 interaction with human CD4 assessed as fold change in inhibition of viral entry at 10 to 40 nM by SPR analysis relative to AL-471; conditions: dose 10-40 nM
Summary of the method: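 His-CD4 at 2 μg/mL captured on a NiCl2-activated chip channel, with a reference channel alongside. 25 nM gp120 premixed with compound, 10 000 to 10 nM in fourfold steps, injected 2 min over both channels. Surface regenerated with 350 mM EDTA. Binding % from maximum response at injection end versus gp120 alone. Triplicate experiments.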

[6] = test system: Human immunodeficiency virus 1; test: Potency index, ratio of AL-471 EC50 to test compound EC50 for anti-HIV activity against HIV-1 NL4.3 infected in human MT4 cells assessed as reduction in virus-indued cytopathic effect preincubated with cells for 30 mins followed by viral infection and measured after 5 days by MTS assay; format: functional; conditions: time 120.5 hrs
[7] = test system: Human immunodeficiency virus 1; test: Binding affinity to CM5 sensor chip immobilized recombinant HIV-1 gp120 assessed as association constant at 12.5 to 0.1 uM by SPR analysis; conditions: dose 12.5-0.1 µM
rhinovirus B14 = test: Antiviral activity against Human rhinovirus 14 infected in HeLa cells assessed as reduction in virus induced cytopathic effect; format: functional, organism-based; conditions: Rhinovirus B
[8] = test system: Human immunodeficiency virus 1; test: Potency index, ratio of AL-471 Kd to test compound Kd for binding affinity to CM5 sensor chip immobilized recombinant HIV-1 gp120 at 12.5 to 0.1 uM measured for 4 mins by SPR analysis; conditions: dose 12.5-0.1 µM
[9] = test system: Human immunodeficiency virus 1; test: Inhibition of HIV-1 gp120 interaction with human CD4 assessed as inhibition of viral entry at 10 to 40 nM by SPR analysis relative to control; conditions: dose 10-40 nM
Summary of the method: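 His-CD4 (2 μg/mL) was captured on a Ni-chelated chip (0.5 mM NiCl2 activation). 25 nM gp120 premixed with compound (10 000 to 10 nM, fourfold steps) was injected for 2 min over reference and analysis channels. Binding % used the maximum response at end of injection relative to 25 nM gp120 alone. Regeneration was with 350 mM EDTA. Run in triplicate.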

[10] = Inhibition of human mAb clone 2G12 binding to HIV1 gp120 expressed in human MT4 cells by flow cytometry analysis; format: cell-based, Human immunodeficiency virus 1
Enterovirus A71 = test: Antiviral activity against Enterovirus A71 BrCr infected in human RD cells assessed as reduction in virus-induced cytopathic effect incubated for 3 days by MTS/PMS assay; format: functional, organism-based; conditions: Enterovirus A, 72 h
[11] = test system: Human immunodeficiency virus 1; test: Anti-HIV activity against HIV-1 NL4.3 infected in human MT4 cells assessed as reduction in virus-indued cytopathic effect preincubated with cells for 30 mins followed by viral infection and measured after 5 days by MTS assay; format: functional, organism-based; conditions: Human immunodeficiency virus 1, NL4.3, MT4
Summary of the method: (§1)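 MT-4 cells (1×10^6 cells/mL) were preincubated with compound for 30 min at 37 °C, then infected with cell-line-adapted NL4.3 or ROD dosed by TCID50 of the stock. After 5 days, CPE was scored microscopically and EC50 calculated from MTS/PES reduction (A490). Mean ± SD of at least three independent experiments.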

[12] = Cytotoxicity against human MT4 cells assessed as reduction in cell viability measured after 5 days by MTS/PES assay; format: cell-based; conditions: time 5 day
Summary of the method: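 Uninfected MT-4 cells were exposed to compound for 5 days. Viability was read by MTS/PES (A490, formazan proportional to living cells). […] Mean ± SD of at least three independent experiments.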

[13] = test system: Human immunodeficiency virus 2; test: Anti-HIV activity against HIV-2 ROD infected in human MT4 cells assessed as reduction in virus-indued cytopathic effect preincubated with cells for 30 mins followed by viral infection and measured after 5 days by MTS assay; format: functional, organism-based; conditions: Human immunodeficiency virus 2, ROD; summary of the method: as §1
[14] = Cytotoxicity against human RD cells assessed as reduction in cell viability measured after 3 days by MTS/PMS assay; format: cell-based; conditions: time 3 day
Summary of the method: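 Uninfected RD cells were treated with serial compound dilutions in the same 3-day setup as the antiviral assay. […] Multiple dose–response curves (>2) from >1 independent experiments.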

In the case of `O=C(CCOCC(COCCC(=O)NC(Cc1c(-c2ccc(C(=O)O)cc2)[nH]c2c(-c3ccc(C(=O)O)cc3)cccc12)C(=O)O)(COCCC(=O)NC(Cc1c(-c2ccc(C(=O)O)cc2)[nH]c2c(-c3ccc(C(=O)O)cc3)cccc12)C(=O)O)COCCC(=O)NC(Cc1c(-c2ccc(C(=O)O)cc2)[nH]c2c(-c3ccc(C(=O)O)cc3)cccc12)C(=O)O)NC(Cc1c(-c2ccc(C(=O)O)cc2)[nH]c2c(-c3ccc(C(=O)O)cc3)cccc12)C(=O)O` (configuration not stated), the selectivity ratio [1] is reported as 667.
With `CCOC(=O)c1ccc(OCCC2CCN(c3ccc(C)nn3)CC2)cc1` [PIRODAVIR] the selectivity ratio [1] was 333.
With `O=C(CCC(CCC(=O)NC(Cc1c[nH]c2c(-c3cc(C(=O)O)cc(C(=O)O)c3)cccc12)C(=O)O)(CCC(=O)NC(Cc1c[nH]c2c(-c3cc(C(=O)O)cc(C(=O)O)c3)cccc12)C(=O)O)[N+](=O)[O-])NC(Cc1c[nH]c2c(-c3cc(C(=O)O)cc(C(=O)O)c3)cccc12)C(=O)O` (configuration not stated) the selectivity ratio [1] was 63.
In the case of `Cc1nnc(C(C)C)n1[C@H]1C[C@H]2CC[C@@H](C1)N2CC[C@H](NC(=O)C1CCC(F)(F)CC1)c1ccccc1` [MARAVIROC], the EC50 [2] is reported as > 1000 nM and the EC50 [3] is reported as 4.48 nM.
With `O=C(CCOCC(COCCC(=O)NC(Cc1c(-c2cc(C(=O)O)cc(C(=O)O)c2)[nH]c2c(-c3cc(C(=O)O)cc(C(=O)O)c3)cccc12)C(=O)O)(COCCC(=O)NC(Cc1c(-c2cc(C(=O)O)cc(C(=O)O)c2)[nH]c2c(-c3cc(C(=O)O)cc(C(=O)O)c3)cccc12)C(=O)O)COCCC(=O)NC(Cc1c(-c2cc(C(=O)O)cc(C(=O)O)c2)[nH]c2c(-c3cc(C(=O)O)cc(C(=O)O)c3)cccc12)C(=O)O)NC(Cc1c(-c2cc(C(=O)O)cc(C(=O)O)c2)[nH]c2c(-c3cc(C(=O)O)cc(C(=O)O)c3)cccc12)C(=O)O` (configuration not stated) the IC50 [4] was > 100000 nM, the EC50 (rhinovirus A2) was > 50000 nM and the fold change (FC) [5] was 16. For the same compound, the selectivity ratio [1] was 2500, the “Ratio EC50” value [6] was 3.5 and the ka [7] was 3.34 10^3/M/s. The EC50 (rhinovirus B14) was > 50000 nM, the Ratio [8] was 6 and the inhibition [9] was 50%. For the same compound, the IC50 [10] was > 100000 nM.
`O=C(CCC(CCC(=O)NC(Cc1c(-c2cc(C(=O)O)cc(C(=O)O)c2)[nH]c2c(-c3cc(C(=O)O)cc(C(=O)O)c3)cccc12)C(=O)O)(CCC(=O)NC(Cc1c(-c2cc(C(=O)O)cc(C(=O)O)c2)[nH]c2c(-c3cc(C(=O)O)cc(C(=O)O)c3)cccc12)C(=O)O)[N+](=O)[O-])NC(Cc1c(-c2cc(C(=O)O)cc(C(=O)O)c2)[nH]c2c(-c3cc(C(=O)O)cc(C(=O)O)c3)cccc12)C(=O)O` (configuration not stated) showed an EC50 (Enterovirus A71) of 200 nM, an EC50 [11] of 40 nM and a selectivity ratio [1] of 526. The CC50 at 120 h [12] was > 100000 nM, the EC50 [13] was 70 nM and the CC50 at 72 h [14] was > 100000 nM.
For `O=C(CCC(CCC(=O)NC(Cc1c(-c2cc(C(=O)O)cc(C(=O)O)c2)[nH]c2ccccc12)C(=O)O)(CCC(=O)NC(Cc1c(-c2cc(C(=O)O)cc(C(=O)O)c2)[nH]c2ccccc12)C(=O)O)[N+](=O)[O-])NC(Cc1c(-c2cc(C(=O)O)cc(C(=O)O)c2)[nH]c2ccccc12)C(=O)O` (configuration not stated), the selectivity ratio [1] was 203.

— ChEMBL document CHEMBL5034016 (J Med Chem, 2021)
